According to ChEMBL document CHEMBL3822384, “2-(3-Methoxyphenyl)quinazoline Derivatives: A New Class of Direct Constitutive Androstane Receptor (CAR) Agonists” (J Med Chem, 2016):

Assays:
Type in all cases: cell-based
[1] = molecular target: T1, Nuclear receptor subfamily 1 group I member 3 (Homo sapiens, UniProt Q14994); test: Agonist activity at CAR expressed in human HepG2 cells at 1 to 20 uM after 48 hrs by p(ER6)3-luciferase reporter gene assay; conditions: hepg2, 48 h
T1 sequence (Q14994 whole entry): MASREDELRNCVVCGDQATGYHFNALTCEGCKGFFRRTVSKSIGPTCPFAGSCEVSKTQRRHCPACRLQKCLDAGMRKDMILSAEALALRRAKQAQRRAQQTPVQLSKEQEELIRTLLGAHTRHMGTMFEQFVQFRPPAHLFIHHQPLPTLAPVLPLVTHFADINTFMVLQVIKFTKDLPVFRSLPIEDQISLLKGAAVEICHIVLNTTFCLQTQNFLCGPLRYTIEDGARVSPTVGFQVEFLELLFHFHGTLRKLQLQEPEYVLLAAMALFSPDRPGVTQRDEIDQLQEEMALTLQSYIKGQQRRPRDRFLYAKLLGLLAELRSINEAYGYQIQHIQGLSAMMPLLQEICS
Outline: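 HepG2 cells transiently co-transfected with p(ER6)3-luc reporter, wild-type CAR expression vector and pRL-TK normalization plasmid; after 24 h stabilization, treated with compounds or vehicle (DMSO 0.1%, v/v) for 48 h. Firefly and Renilla luciferase read; fold change versus vehicle (set to 1), means ± SD of triplicates from a representative experiment.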

[2] = molecular target: T1, Nuclear receptor subfamily 1 group I member 3; test: Agonist activity at human CAR expressed in human HepG2 cells assessed as upregulation of CYP2B6 mRNA expression at 1 uM after 24 hrs by qRT-PCR method; conditions: hepg2, 24 h
[3] = tested on: HepG2; test: Cytotoxicity against human HepG2 cells assessed as cell viability after 24 hrs by MTS assay; conditions: hepg2, 24 h
[4] = molecular target: T2, AHR (Homo sapiens, UniProt P35869); test: (§1) Agonist activity at AHR expressed in human HepG2 cells after 24 hrs by pXRE-luciferase reporter gene assay; conditions: human, HepG2 cells expressing AHR; read-out: Imax
T2 sequence (P35869 whole entry): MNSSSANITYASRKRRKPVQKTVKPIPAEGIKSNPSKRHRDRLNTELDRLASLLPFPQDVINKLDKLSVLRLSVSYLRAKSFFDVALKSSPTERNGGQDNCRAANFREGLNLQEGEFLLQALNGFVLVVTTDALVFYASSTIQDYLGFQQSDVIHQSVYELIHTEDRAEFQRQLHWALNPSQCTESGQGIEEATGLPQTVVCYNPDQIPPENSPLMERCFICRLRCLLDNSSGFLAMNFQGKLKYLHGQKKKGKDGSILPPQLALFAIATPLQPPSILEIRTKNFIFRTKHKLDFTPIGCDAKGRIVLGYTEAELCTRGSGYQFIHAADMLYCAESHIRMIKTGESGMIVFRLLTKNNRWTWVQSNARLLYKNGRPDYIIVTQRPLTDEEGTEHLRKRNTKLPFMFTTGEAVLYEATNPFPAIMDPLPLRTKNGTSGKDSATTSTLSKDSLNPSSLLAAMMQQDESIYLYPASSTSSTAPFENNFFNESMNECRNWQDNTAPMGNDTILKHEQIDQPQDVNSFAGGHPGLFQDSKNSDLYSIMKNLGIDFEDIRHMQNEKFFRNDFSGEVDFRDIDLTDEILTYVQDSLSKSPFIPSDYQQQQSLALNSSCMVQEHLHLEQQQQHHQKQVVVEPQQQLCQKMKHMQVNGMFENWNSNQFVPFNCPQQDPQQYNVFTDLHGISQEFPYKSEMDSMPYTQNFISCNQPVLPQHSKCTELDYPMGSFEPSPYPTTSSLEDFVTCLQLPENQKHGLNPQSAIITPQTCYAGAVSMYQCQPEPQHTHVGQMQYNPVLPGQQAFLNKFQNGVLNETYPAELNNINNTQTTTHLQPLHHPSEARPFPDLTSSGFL

[5] = molecular target: T3, Aryl hydrocarbon receptor (Homo sapiens, UniProt P35869); test: as §1
T3 sequence (P35869 whole entry): T2 sequence (P35869 whole entry)

Structure (SMILES)	Activity [1]	Activity [2]	Activity [3]	Emax at 24 h [4] [%]	EC50 [5] [nM]
COc1cccc(-c2nc(O)c3ccccc3n2)c1	Active				
Clc1ccc(-c2nc3sccn3c2/C=N/OCc2ccc(Cl)c(Cl)c2)cc1	Active	Active	Non-toxic		
Clc1cc2c(cc1Cl)Oc1cc(Cl)c(Cl)cc1O2 [2,3,7,8-TETRACHLORODIBENZO-P-DIOXIN]				59	
Cc1ccc2cc3c(ccc4ccccc43)c3c2c1CC3 [3-METHYLCHOLANTHRENE]				119	490
